Assay outcomes deposited in PubChem BioAssay by several laboratories.
LEDGF integ inh – blocks HIV-1 LEDGF/p75-dependent DNA integration. TR-FRET IN-LEDGF/p75 DNA integration, Eu/Cy5. 370,000 compounds, 0.64% hits. AID 743269. inhibition, % at 3.7 µM;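 active = inhibition above the screen-wide mean plus 3 SD, cut at about 13% in these data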;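 note: signal is the Cy5 over europium emission ratio at 671 and 618 nm; 0% = plate median of compound wells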
UHRF1 binding – blocks human UHRF1 binding to methylated DNA; Q96T88; UHRF1 binding to methylated oligo, TR-FRET; inhibition, % at 4.4 µM; 370,000 compounds, 0.75% hits; AID 687016; in the data active = inhibition above about 21%;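 note: UHRF1 SRA domain binding a hemimethylated CpG hairpin DNA probe; 0% = median of test compound wells and 100% = reference inhibitor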
rCAG RNA binder – binds r(CAG) RNA repeats; r(CAG) RNA repeat, TO-PRO-1 dye displacement fluorescence; inhibition, % at 3 µM; 370,000 compounds, 1.3% hits;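 active = inhibition above the plate cutoff, the mean of all test compounds on that plate plus 3 SD, cut at about 35% in these data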;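 note: 0% = DMSO alone and 100% = 100 µM mitoxantrone as full dye displacement; higher means more dye released from RNA so lower well fluorescence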
ATG4B inh – ATG4B (human) cysteine protease inhibition; 340,000 compounds, 0.51% hits; inhibition, % at 8.33 µM; ATG4B cleavage of LC3-PLA2, NBD-HPC fluorescence, 1 h; Q9Y4P1; AID 504462; in the data active = inhibition above about 40%
Target sequence (Q9Y4P1 whole entry, looked up): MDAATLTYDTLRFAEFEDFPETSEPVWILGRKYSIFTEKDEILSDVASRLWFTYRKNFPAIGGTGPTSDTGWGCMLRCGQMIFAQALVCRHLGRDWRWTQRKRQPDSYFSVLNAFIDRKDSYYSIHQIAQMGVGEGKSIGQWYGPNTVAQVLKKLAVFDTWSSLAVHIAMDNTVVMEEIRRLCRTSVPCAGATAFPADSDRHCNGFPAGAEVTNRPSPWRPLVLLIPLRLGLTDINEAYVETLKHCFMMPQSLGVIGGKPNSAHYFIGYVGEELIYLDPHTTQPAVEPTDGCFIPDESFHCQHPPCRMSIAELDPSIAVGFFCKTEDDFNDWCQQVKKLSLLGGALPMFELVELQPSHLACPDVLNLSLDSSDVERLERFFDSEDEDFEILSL
CSN inh – CSN deneddylation inhibition. inhibition, % at 12.5 µM. 360,000 compounds, 0.38% hits. Purified CSN, SCF-Nedd8-OG deneddylation, fluorescence polarization;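 active = pattern-corrected inhibition above about 35%, with an unprinted fluorescence ratio check between 0.5 and 1.5, limit read from the data, passing the limit was not always enough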;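 note: 0% = enzyme with substrate and 100% = substrate without enzyme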
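Test system: purified human Csn5 enzyme expressed in HEK293T cells. Amount: 0.24 nM enzyme. Reagent: SCFSkp2-Nedd8OG substrate at 10 nM final. Schedule: 90 min incubation of compound, enzyme and substrate at room temperature. Detection: fluorescence polarization. Read-out: % inhibition of substrate cleavage by Csn5.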
MBD2 inh – inhibitors of human MBD2 binding to methylated oligonucleotide | TR-FRET | 370,000 compounds, 0.31% hits | inhibition, % at 4.4 µM | Q9UBB5; in the data active = inhibition above about 13%
ATG4B confirm – ATG4B (human) inhibition, single-dose confirmed; shares compounds with ATG4B inh; ATG4B protease fluorescent substrate cleavage assay; inhibition, % at 8.33 µM; 320 compounds, 92% hits; AID 504757; in the data active = inhibition above about 39%
PLA2 ctr – PLA2 (human) inhibition in ATG4B counter-screen | 1,600 compounds, 66% hits | shares compounds with ATG4B inh | purified PLA2, NBD-C6-HPC fluorescence, 45 min | AID 588402 | inhibition, % at 8.33 µM; in the data active = inhibition above about 50%
The depositor's hits bear a star; . = not tested or not shown. An excerpt weighted towards active compounds, which were near 3.1% of everything screened.

SMILES | LEDGF integ inh | UHRF1 binding | rCAG RNA binder | ATG4B inh | CSN inh | MBD2 inh | PLA2 ctr | others
O=C(NC1CCCCN(Cc2ccc(Cl)cc2)C1=O)c1cccc([N+](=O)[O-])c1 (stereo unspecified) | -2 | 1 | 4 | . | . | -3 | .
Cc1ccc(S(=O)(=O)Nc2ccc(-c3nnc(SCc4ccccc4Cl)o3)cc2)cc1 | 0 | 1 | 29 | 52* | -3 | -2 | 46
CCCC(=O)N1CCC[C@]2(CC[C@@H](CCC(=O)OCC)O2)C1 | 4 | 4 | -2 | . | . | 2 | .
CN1C2CCCC1CC(NC(=O)c1nn(C)c3ccccc13)C2 (stereo unspecified) | -2 | 2 | 2 | . | . | 3 | .
FC(F)(F)Sc1ccc(NC(=S)NCc2ccccc2)cc1 | 0 | 0 | 4 | 73* | 0 | 3 | 82*
C=CCCC1CN(Cc2ccc(OC)cc2)S(=O)(=O)c2c(Oc3ccc(C(C)C)cc3)cccc2O1 (stereo unspecified) | 0 | 2 | 8 | . | . | 8 | .
Cc1ccc(-c2ccc(/C=C3\C(=O)ON=C3c3ccccc3)o2)c([N+](=O)[O-])c1 | 0 | -1 | 10 | 63* | 19 | -2 | 23
C#CCN1CC(N(C)CCOC(=O)c2cccs2)CS1(=O)=O (stereo unspecified) | 4 | -1 | -2 | . | . | 0 | .
C(#Cc1ccccc1)C[N+]1(CC#Cc2ccccc2)CCCC1 | -1 | 1 | 4 | -4 | 3 | -2 | .
Oc1ccc2ccccc2c1/C=N/Nc1nnc(-c2ncc[nH]2)c2ccccc12 | -6 | -1 | 12 | 48* | 6 | -4 | 39 | ATG4B confirm=49*
Cc1cccc(C)c1OCc1nc2ccccc2c(=O)n1/N=C/c1ccc(OCC(=O)O)cc1 | 1 | -2 | 2 | 53* | -4 | 5 | 37 | ATG4B confirm=62*
Cc1nc2ccc(NS(=O)(=O)c3ccc(F)cc3F)cc2s1 | -1 | -4 | 9 | -11 | 8 | -3 | .
C=CCN1C(=O)[C@@H](CC(=O)N2CCOCC2)[C@]2(C(=O)OC)CCCCC=C12 | 0 | -1 | 1 | . | . | 3 | .
C=CCN1C(=O)[C@@H](CC(=O)NCc2cccc(C(F)(F)F)c2)[C@]2(C(=O)OC)CCCCC=C12 | 2 | 0 | 1 | . | . | -3 | .
O=C(CCCn1c(=S)[nH]c2cc3c(cc2c1=O)OCO3)N1CCc2ccccc2C1 | -1 | -3 | 2 | 60* | -3 | -3 | 63*
CN(C)[C@@H]1CCN(c2ccc3c(c2)O[C@@H]2CCN(C2)S3(=O)=O)C1 | -3 | 2 | 3 | . | . | 0 | .
COc1cccc(C(=O)NC2CC3CCCC(C2)N3CC(=O)Nc2ccc(N(C)C)cc2)c1 (stereo unspecified) | 0 | -1 | -7 | -27 | 5 | -10 | .
CCOC(=O)COc1ccc(S(=O)(=O)N2CCN(c3ccc(OC)cc3)CC2)cc1 | 0 | 37* | 4 | 1 | 3 | 8 | .
Cc1ccc(/C=C/S(=O)(=O)NCC(=O)OCC(=O)Nc2ccc(C(=O)N(C)C)cc2)cc1 | 2 | -2 | 4 | -4 | -4 | 0 | .
Cc1nc(NC(=O)CSc2cc(C)c3ccccc3n2)c(Cl)cc1Cl | -1 | 0 | 5 | 41* | -8 | -3 | 14
Nc1ccn([C@@H]2O[C@H](C(=O)N[C@H](Cc3ccccc3)C(=O)NCc3cccc4c3OCO4)[C@@H](O)[C@H]2O)c(=O)n1 | 0 | -2 | 1 | . | . | -1 | .
COc1cc(/C=C(/C#N)c2nc3ccccc3[nH]2)ccc1OCc1ccc(C(=O)O)o1 | 0 | 4 | 40* | 2 | 1 | 2 | .
O=C(Nc1ccc(Cl)cc1)c1ccc2c(c1)S(=O)(=O)c1ccccc1C2=O | 1 | -1 | 3 | 4 | -1 | 2 | .
O=C1C(=O)N(C/C=C/c2ccccc2)c2ccccc21 | 6 | -1 | -3 | 49* | 2 | -4 | 54*
